Reference: ChEMBL document CHEMBL1136094, “Novel, potent and selective cyclin D1/CDK4 inhibitors: indolo[6,7-a]pyrrolo[3,4-c]carbazoles” (Bioorg Med Chem Lett, 2003)

Columns and labels:
NCI-H460 = experiment: In vitro antiproliferative activity against human carcinoma cell line H460 (lung); assay type: functional, cell-based
[1] = biological target: Proto-oncogene tyrosine-protein kinase Src (Homo sapiens) (UniProt P12931); experiment: Inhibition of c-Src protein tyrosine kinase at 500 nM; parameters: scale not given: the % may be the effect or the level left
Sequence of Proto-oncogene tyrosine-protein kinase Src (Homo sapiens) (P12931 2-536 limits assumed): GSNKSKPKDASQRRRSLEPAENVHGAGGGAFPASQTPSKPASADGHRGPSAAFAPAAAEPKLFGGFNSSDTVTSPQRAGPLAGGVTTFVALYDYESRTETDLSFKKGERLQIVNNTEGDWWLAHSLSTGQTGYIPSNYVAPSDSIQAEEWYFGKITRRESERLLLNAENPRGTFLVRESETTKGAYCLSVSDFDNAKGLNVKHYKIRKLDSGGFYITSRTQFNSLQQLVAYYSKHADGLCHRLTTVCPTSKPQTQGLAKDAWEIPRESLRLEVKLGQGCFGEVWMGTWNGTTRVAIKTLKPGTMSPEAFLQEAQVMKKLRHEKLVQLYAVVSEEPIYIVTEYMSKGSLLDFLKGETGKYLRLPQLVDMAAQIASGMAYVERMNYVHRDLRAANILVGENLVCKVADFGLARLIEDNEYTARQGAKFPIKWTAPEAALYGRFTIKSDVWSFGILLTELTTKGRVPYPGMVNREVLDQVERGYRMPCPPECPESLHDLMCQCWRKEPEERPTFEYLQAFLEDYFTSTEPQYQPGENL
Method in brief: (§1)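 Panel of 39 kinases, each tested at 100 and 500 nM inhibitor. […] Activity is expressed as % of control and is the mean of duplicate assays.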

[2] = biological target: MAP kinase-activated protein kinase 5 (Homo sapiens) (UniProt Q8IW41); experiment: Inhibition of Protein kinase PRAK at 100 nM; parameters: scale not given: the % may be the effect or the level left; method in brief: as §1
[3] = biological target: Mitogen-activated protein kinase 8 (Homo sapiens) (UniProt P45983); experiment: Inhibition of c-Jun N-terminal kinase 1-alpha 1 at 500 nM; parameters: scale not given: the % may be the effect or the level left; method in brief: as §1
Sequence of Mitogen-activated protein kinase 8 (Homo sapiens) (P45983 whole entry): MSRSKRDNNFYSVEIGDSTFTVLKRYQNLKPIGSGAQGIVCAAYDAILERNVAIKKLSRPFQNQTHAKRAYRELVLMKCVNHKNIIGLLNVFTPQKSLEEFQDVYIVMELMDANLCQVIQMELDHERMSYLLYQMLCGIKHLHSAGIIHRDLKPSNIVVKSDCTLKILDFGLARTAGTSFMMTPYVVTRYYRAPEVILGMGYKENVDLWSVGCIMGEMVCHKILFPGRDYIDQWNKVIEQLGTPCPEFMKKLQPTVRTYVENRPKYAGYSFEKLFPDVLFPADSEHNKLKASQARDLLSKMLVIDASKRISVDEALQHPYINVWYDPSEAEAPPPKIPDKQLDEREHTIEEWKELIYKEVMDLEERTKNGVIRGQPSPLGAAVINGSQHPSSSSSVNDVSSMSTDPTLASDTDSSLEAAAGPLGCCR

[4] = biological target: Cyclin-dependent kinase 4 (Homo sapiens) (UniProt P11802); experiment: Inhibition of Rb phosphorylation at the CDK4 specific Ser780 residue (1 fold increase over control) after 24 hr incubation in HCT116 cells; assay type: functional, cell-based; conditions: HCT-116, concentration not given here
[5] = biological target: Tyrosine-protein kinase SYK (Homo sapiens) (UniProt P43405); experiment: Inhibition of Syk protein tyrosine kinase at 500 nM; parameters: scale not given: the % may be the effect or the level left; method in brief: as §1
[6] = biological target: T1, CDK3/cyclin E (Homo sapiens) (UniProt P24864+O96020+Q00526); experiment: Inhibition of Cyclin E-cyclin-dependent kinase 3 at 500 nM; assay type: protein-complex assay; parameters: scale not given: the % may be the effect or the level left
T1 sequence (O96020 whole entry, looked up): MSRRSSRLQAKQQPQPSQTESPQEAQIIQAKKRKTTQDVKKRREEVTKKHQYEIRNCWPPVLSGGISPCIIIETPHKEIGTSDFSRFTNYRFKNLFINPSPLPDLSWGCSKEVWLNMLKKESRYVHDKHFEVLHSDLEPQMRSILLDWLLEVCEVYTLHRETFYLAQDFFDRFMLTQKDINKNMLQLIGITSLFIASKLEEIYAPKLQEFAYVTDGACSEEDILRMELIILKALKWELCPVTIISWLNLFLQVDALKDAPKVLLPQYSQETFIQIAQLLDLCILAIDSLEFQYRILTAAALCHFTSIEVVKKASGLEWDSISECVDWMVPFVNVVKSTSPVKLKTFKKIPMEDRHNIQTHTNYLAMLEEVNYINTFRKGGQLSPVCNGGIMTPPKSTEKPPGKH
T1 sequence (P24864 whole entry, looked up): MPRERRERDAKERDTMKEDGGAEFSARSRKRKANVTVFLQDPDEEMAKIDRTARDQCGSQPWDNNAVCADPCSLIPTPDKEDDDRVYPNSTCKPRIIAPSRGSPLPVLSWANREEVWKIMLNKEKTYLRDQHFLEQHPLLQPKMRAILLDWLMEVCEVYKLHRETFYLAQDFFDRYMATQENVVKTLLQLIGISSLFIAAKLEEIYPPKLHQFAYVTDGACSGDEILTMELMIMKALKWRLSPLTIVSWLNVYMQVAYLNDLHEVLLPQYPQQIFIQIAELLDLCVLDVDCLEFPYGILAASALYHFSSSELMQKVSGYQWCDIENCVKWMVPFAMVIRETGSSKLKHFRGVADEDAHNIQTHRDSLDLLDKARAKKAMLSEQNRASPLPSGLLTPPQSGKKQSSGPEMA
T1 sequence (Q00526 whole entry, looked up): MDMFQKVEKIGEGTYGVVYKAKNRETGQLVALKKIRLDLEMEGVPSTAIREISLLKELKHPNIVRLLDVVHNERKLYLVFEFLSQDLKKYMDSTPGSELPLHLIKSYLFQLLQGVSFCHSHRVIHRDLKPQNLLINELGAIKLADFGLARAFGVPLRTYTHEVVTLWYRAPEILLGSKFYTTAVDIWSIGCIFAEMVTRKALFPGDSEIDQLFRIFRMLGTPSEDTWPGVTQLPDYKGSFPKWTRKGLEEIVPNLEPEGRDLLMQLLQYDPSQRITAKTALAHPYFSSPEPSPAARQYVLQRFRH
Method in brief: (§2)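 Panel profiling of isolated kinases with inhibitor at 100 nM and 500 nM. […] Remaining kinase activity is expressed as % of control and is the mean of duplicate assays.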

[7] = biological target: Calcium/calmodulin-dependent protein kinase type IV (Homo sapiens) (UniProt Q16566); experiment: Inhibition of Calcium/calmodulin-dependent protein kinase type IV at 100 nM; parameters: scale not given: the % may be the effect or the level left; method in brief: as §2
[8] = biological target: Ribosomal protein S6 kinase (P70S6K) (Homo sapiens) (UniProt Q9UBS0+P23443); experiment: Inhibition of Ribosomal protein S6 kinase (p70S6K) at 100 nM; assay type: protein-complex assay; parameters: scale not given: the % may be the effect or the level left; method in brief: as §1
[9] = biological target: Mitogen-activated protein kinase kinase kinase 20 (Homo sapiens, UniProt Q9NYL2); experiment: Inhibition of MLK-7 kinase
[10] = biological target: Mitogen-activated protein kinase 12 (Homo sapiens) (UniProt P53778); experiment: Inhibition of Stress activated protein kinase 3 at 500 nM; parameters: scale not given: the % may be the effect or the level left; method in brief: as §1
[11] = biological target: Mitogen-activated protein kinase 1 (Homo sapiens) (UniProt P28482); experiment: Inhibition of Mitogen-activated protein kinase 2 at 100 nM; parameters: scale not given: the % may be the effect or the level left; method in brief: as §2
[12] = biological target: Tyrosine-protein kinase SYK (Homo sapiens) (UniProt P43405); experiment: Inhibition of Syk protein tyrosine kinase at 100 nM; parameters: scale not given: the % may be the effect or the level left; method in brief: as §1
[13] = biological target: Mitogen-activated protein kinase 10 (Homo sapiens) (UniProt P53779); experiment: Inhibition of c-Jun N-terminal kinase 3 at 100 nM; parameters: scale not given: the % may be the effect or the level left; method in brief: as §1
Sequence of Mitogen-activated protein kinase 10 (Homo sapiens) (P53779 whole entry): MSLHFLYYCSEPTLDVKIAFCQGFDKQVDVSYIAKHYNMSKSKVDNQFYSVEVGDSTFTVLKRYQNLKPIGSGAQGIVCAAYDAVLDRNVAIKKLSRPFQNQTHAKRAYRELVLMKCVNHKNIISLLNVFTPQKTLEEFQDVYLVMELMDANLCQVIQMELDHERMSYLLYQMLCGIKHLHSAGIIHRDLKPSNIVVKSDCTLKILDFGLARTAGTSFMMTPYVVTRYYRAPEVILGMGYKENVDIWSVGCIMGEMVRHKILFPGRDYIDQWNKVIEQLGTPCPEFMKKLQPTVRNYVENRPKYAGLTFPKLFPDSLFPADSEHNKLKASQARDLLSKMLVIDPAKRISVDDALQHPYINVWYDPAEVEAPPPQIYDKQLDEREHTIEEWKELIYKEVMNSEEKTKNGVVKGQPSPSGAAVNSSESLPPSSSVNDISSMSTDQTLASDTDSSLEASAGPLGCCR

[14] = biological target: Serine/threonine-protein kinase Sgk1 (Homo sapiens) (UniProt O00141); experiment: Inhibition of Serum/glucocorticoid regulated kinase at 100 nM; parameters: scale not given: the % may be the effect or the level left; method in brief: as §1
[15] = biological target: Mitogen-activated protein kinase 10 (Homo sapiens) (UniProt P53779); experiment: Inhibition of c-Jun N-terminal kinase 3 at 500 nM; parameters: scale not given: the % may be the effect or the level left; method in brief: as §1
[16] = biological target: Dual specificity mitogen-activated protein kinase kinase 1 (Homo sapiens) (UniProt Q02750); experiment: Inhibition of Mitogen activated protein kinase kinase kinase 1 at 100 nM; parameters: scale not given: the % may be the effect or the level left
Sequence of Dual specificity mitogen-activated protein kinase kinase 1 (Homo sapiens) (Q02750 whole entry): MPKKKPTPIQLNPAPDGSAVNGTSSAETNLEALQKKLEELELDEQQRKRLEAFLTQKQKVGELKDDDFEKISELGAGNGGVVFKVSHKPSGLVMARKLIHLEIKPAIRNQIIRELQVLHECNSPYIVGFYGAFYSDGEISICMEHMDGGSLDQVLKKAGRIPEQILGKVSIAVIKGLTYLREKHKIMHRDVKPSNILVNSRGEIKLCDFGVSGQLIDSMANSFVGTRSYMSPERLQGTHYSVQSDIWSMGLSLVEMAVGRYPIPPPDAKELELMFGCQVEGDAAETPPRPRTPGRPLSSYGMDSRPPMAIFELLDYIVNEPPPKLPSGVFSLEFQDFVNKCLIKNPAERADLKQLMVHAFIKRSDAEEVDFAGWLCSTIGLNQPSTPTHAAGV

[17] = biological target: T2, Cyclin-dependent kinase 2/cyclin A (Homo sapiens) (UniProt P24941+P20248+P78396); experiment: Inhibition of Cyclin A-cyclin-dependent kinase 2 at 500 nM; assay type: protein-complex assay; parameters: scale not given: the % may be the effect or the level left; method in brief: as §2
[18] = biological target: T3, Casein kinase I (Homo sapiens) (UniProt Q9HCP0+P78368+P48730+P49674+P48729); experiment: Inhibition of CK1 kinase at 500 nM; assay type: protein assay; parameters: scale not given: the % may be the effect or the level left; method in brief: as §2
[19] = biological target: Serine/threonine-protein kinase Chk2 (Homo sapiens) (UniProt O96017); experiment: Inhibition of Serine/threonine-protein kinase Chk2 at 100 nM; parameters: scale not given: the % may be the effect or the level left; method in brief: as §1
[20] = biological target: T2, Cyclin-dependent kinase 2/cyclin A (Homo sapiens); experiment: Inhibition of Cyclin A-cyclin-dependent kinase 2 at 100 nM; assay type: protein-complex assay; parameters: scale not given: the % may be the effect or the level left; method in brief: as §2
[21] = biological target: Mitogen-activated protein kinase 8 (Homo sapiens) (UniProt P45983); experiment: Inhibition of c-Jun N-terminal kinase 1-alpha 1 at 100 nM; parameters: scale not given: the % may be the effect or the level left; method in brief: as §1
[22] = biological target: Cyclin-dependent kinase 4 (Homo sapiens) (UniProt P11802); experiment: Inhibition of Rb phosphorylation at the CDK4 specific Ser780 residue (3 fold increase over control) after 24 hr incubation in HCT116 cells; assay type: functional, cell-based; conditions: HCT-116, concentration not given here
[23] = biological target: cAMP-dependent protein kinase (PKA) (Homo sapiens, UniProt P22694+P17612+P22612); experiment: Inhibitory activity against Protein kinase A (Histone); assay type: protein assay
[24] = biological target: Rho-associated protein kinase 2 (Homo sapiens) (UniProt O75116); experiment: Inhibition of Protein kinase ROCK2 at 100 nM; parameters: scale not given: the % may be the effect or the level left; method in brief: as §1
Sequence of Rho-associated protein kinase 2 (Homo sapiens) (O75116 whole entry, looked up): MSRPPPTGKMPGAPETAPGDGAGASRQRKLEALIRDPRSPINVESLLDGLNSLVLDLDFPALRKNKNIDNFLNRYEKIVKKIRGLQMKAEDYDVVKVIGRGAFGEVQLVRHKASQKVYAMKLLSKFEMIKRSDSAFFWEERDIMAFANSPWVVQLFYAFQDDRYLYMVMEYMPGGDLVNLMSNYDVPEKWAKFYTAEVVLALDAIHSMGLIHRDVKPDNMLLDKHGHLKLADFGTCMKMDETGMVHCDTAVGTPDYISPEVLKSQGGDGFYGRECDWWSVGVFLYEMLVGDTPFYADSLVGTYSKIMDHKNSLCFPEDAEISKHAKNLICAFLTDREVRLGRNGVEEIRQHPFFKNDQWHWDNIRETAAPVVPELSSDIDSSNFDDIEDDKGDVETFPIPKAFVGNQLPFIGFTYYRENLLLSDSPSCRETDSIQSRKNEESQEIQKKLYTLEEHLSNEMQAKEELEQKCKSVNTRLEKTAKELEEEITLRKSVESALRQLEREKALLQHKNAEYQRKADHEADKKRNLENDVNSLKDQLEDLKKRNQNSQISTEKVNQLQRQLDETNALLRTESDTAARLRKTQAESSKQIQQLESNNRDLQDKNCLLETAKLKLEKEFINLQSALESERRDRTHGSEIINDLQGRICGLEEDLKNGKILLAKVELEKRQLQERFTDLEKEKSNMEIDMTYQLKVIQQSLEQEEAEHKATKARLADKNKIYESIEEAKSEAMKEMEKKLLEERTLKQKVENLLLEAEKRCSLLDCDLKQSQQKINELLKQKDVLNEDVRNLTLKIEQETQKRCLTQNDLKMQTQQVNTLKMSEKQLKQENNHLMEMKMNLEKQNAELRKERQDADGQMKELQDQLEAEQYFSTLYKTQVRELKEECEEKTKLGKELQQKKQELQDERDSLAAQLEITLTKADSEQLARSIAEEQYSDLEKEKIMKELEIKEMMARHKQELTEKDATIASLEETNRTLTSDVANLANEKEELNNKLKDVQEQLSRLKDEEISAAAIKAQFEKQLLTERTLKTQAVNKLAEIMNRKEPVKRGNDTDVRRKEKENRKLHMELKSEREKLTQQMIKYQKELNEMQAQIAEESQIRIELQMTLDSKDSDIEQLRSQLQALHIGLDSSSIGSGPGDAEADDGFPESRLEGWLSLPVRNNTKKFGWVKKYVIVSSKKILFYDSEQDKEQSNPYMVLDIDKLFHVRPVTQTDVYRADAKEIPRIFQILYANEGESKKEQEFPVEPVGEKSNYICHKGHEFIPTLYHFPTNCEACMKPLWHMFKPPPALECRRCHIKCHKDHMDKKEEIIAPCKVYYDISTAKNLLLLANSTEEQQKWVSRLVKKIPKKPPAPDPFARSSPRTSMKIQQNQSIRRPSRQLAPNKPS

[25] = biological target: Dual specificity mitogen-activated protein kinase kinase 4 (Homo sapiens) (UniProt P45985); experiment: Inhibition of mitogen-activated protein kinase kinase 4 at 500 nM; parameters: scale not given: the % may be the effect or the level left; method in brief: as §1
[26] = biological target: RAF proto-oncogene serine/threonine-protein kinase (Homo sapiens) (UniProt P04049); experiment: Inhibition of RAF proto-oncogene serine/threonine-protein kinase at 500 nM; parameters: scale not given: the % may be the effect or the level left; method in brief: as §1
[27] = biological target: Dual specificity mitogen-activated protein kinase kinase 1 (Homo sapiens) (UniProt Q02750); experiment: Inhibition of Mitogen activated protein kinase kinase kinase 1 at 500 nM; parameters: scale not given: the % may be the effect or the level left
[28] = Inhibition of AMP-activated Protein Kinase at 500 nM; parameters: scale not given: the % may be the effect or the level left; method in brief: as §2
[29] = biological target: Dual specificity mitogen-activated protein kinase kinase 7 (Homo sapiens) (UniProt O14733); experiment: Inhibition of MKK7-beta kinase at 100 nM; parameters: scale not given: the % may be the effect or the level left; method in brief: as §2
[30] = biological target: Mitogen-activated protein kinase 14 (Homo sapiens, UniProt Q16539); experiment: Inhibition of Mitogen-activated protein kinase p38 alpha
[31] = biological target: Proto-oncogene tyrosine-protein kinase Src (Homo sapiens) (UniProt P12931); experiment: Inhibition of c-Src protein tyrosine kinase at 100 nM; parameters: scale not given: the % may be the effect or the level left; method in brief: as §1
[32] = biological target: Tyrosine-protein kinase ZAP-70 (Homo sapiens) (UniProt P43403); experiment: Inhibition of Zeta-chain (TCR) associated protein kinase 70 kDa (ZAP70) at 100 nM; parameters: scale not given: the % may be the effect or the level left; method in brief: as §1
[33] = biological target: Serine/threonine-protein kinase Chk1 (Homo sapiens) (UniProt O14757); experiment: Inhibition of Serine/threonine-protein kinase Chk1 at 500 nM; parameters: scale not given: the % may be the effect or the level left; method in brief: as §1
Sequence of Serine/threonine-protein kinase Chk1 (Homo sapiens) (O14757 whole entry): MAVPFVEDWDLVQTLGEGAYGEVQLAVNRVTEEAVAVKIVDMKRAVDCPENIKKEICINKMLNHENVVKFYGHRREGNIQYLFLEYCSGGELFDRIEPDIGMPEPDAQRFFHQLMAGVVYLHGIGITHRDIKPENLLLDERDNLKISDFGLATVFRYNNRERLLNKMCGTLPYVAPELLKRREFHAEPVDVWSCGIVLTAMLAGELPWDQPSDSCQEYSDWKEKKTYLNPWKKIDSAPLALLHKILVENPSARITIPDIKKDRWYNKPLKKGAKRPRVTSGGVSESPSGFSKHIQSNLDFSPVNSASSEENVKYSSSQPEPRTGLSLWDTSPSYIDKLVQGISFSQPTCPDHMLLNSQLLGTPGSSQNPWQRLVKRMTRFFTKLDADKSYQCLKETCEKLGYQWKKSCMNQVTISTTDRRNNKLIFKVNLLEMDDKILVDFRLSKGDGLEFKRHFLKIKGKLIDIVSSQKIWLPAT

[34] = biological target: T1, CDK3/cyclin E (Homo sapiens); experiment: Inhibition of Cyclin E-cyclin-dependent kinase 3 at 100 nM; assay type: protein-complex assay; parameters: scale not given: the % may be the effect or the level left; method in brief: as §2
[35] = biological target: Tyrosine-protein kinase CSK (Homo sapiens) (UniProt P41240); experiment: Inhibition of Tyrosine-protein kinase CSK at 100 nM; parameters: scale not given: the % may be the effect or the level left; method in brief: as §1
[36] = biological target: Rho-associated protein kinase 2 (Homo sapiens) (UniProt O75116); experiment: Inhibition of Protein kinase ROCK2 at 500 nM; parameters: scale not given: the % may be the effect or the level left; method in brief: as §1
[37] = biological target: MAP kinase-activated protein kinase 5 (Homo sapiens) (UniProt Q8IW41); experiment: Inhibition of Protein kinase PRAK at 500 nM; parameters: scale not given: the % may be the effect or the level left; method in brief: as §1
[38] = biological target: Serine/threonine-protein kinase Chk1 (Homo sapiens) (UniProt O14757); experiment: Inhibition of Serine/threonine-protein kinase Chk1 at 100 nM; parameters: scale not given: the % may be the effect or the level left; method in brief: as §1
[39] = biological target: Tyrosine-protein kinase Fyn (Homo sapiens) (UniProt P06241); experiment: Inhibition of Fyn protein kinase at 100 nM; parameters: scale not given: the % may be the effect or the level left; method in brief: as §2
[40] = biological target: T3, Casein kinase I (Homo sapiens); experiment: Inhibition of CK1 kinase at 100 nM; assay type: protein assay; parameters: scale not given: the % may be the effect or the level left; method in brief: as §2
[41] = biological target: Protein kinase C beta type (Homo sapiens) (UniProt P05771); experiment: Inhibition of Protein kinase C beta 2 at 100 nM; parameters: scale not given: the % may be the effect or the level left; method in brief: as §2
[42] = biological target: Tyrosine-protein kinase Lyn (Homo sapiens) (UniProt P07948); experiment: Inhibition of Protein tyrosine kinase Lyn at 100 nM; parameters: scale not given: the % may be the effect or the level left
TGF-beta receptor type-2 = TGF-beta receptor type-2 (Homo sapiens, UniProt P37173); experiment: Inhibition of TGF-beta type II receptor
[43] = biological target: Tyrosine-protein kinase Blk (Homo sapiens) (UniProt P51451); experiment: Inhibition of B lymphoid tyrosine kinase at 500 nM; parameters: scale not given: the % may be the effect or the level left; method in brief: as §2

Cn1ccc2ccc3c4[nH]c5c(CCCN[C@H]6CC[C@H](O)CC6)cccc5c4c4c(c3c21)C(=O)NC4=O
IC50 (NCI-H460): 1.67 µM
Control [1]: 91%
Control [2]: 86%
Control [3]: 88%
inhibition [4]: 45%
Control [5]: 68%
Control [6]: 63%
Control [7]: 108%
Control [8]: 93%
IC50 [9]: 9.97 µM
Control [10]: 109%
Control [11]: 103%
Control [12]: 94%
Control [13]: 105%
Control [14]: 94%
Control [15]: 97%
Control [16]: 95%
Control [17]: 42%
Control [18]: 89%
Control [19]: 84%
Control [20]: 83%
Control [21]: 99%
inhibition [22]: 83%
IC50 [23]: 2.93 µM
Control [24]: 90%
Control [25]: 84%
Control [26]: 107%
Control [27]: 87%
Control [28]: 95%
Control [29]: 86%
IC50 [30]: 20.2 µM
Control [31]: 100%
Control [32]: 134%
Control [33]: 70%
Control [34]: 89%
Control [35]: 104%
Control [36]: 62%
Control [37]: 50%
Control [38]: 86%
Control [39]: 92%
Control [40]: 98%
Control [41]: 96%
Control [42]: 78%
IC50 (TGF-beta receptor type-2): > 20 µM
Control [43]: 14%
